Test results taken from ChEMBL document CHEMBL4041527, “Disulfide Bond-Containing Ajoene Analogues As Novel Quorum Sensing Inhibitors of Pseudomonas aeruginosa” (J Med Chem, 2017).
pIC50: −log10 of the molar value. Active and inactive are the calls of the source. No cut-off for these calls is given here.

What was measured:
[1] = tested on: Pseudomonas aeruginosa; experiment: Growth inhibition of Pseudomonas aeruginosa PAO1 harboring reporter plasmid lasB-gfp
[2] = (§1) Inhibition of quorum sensing LasI synthase in Pseudomonas aeruginosa PAO1 harboring reporter plasmid lasB-gfp assessed as reduction in lasB expression measured every 15 mins for 12 hrs by GFP-fluorescence assay
[3] = tested on: Pseudomonas aeruginosa PAO1; experiment: as §1
[4] = tested on: RAW264.7; experiment: Cytotoxicity against mouse RAW264.7 cells at 100 uM measured after 16 hrs by Alamar blue assay; format: cell-based; settings: raw264.7, 16 h
Summary of the method: (§2)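 RAW264.7 macrophages in DMEM with 10% FBS, 1 × 10^5 per well, grown 16 h. Cells were washed with PBS and exposed to compound at 0, 0.01, 0.1, 1, 10 or 100 µM for 16 h at 37 °C, 5% CO2. Alamar Blue added, 3 h incubation, OD595 read. Triplicates, mean±s.d., compared with DMSO.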

[5] = tested on: Pseudomonas aeruginosa; experiment: Antibacterial activity against Pseudomonas aeruginosa in bacterial coated silicone implanted BALB/c mouse assessed as reduction in biofilm formation at 10 uM measured at 24 hrs post infection; format: functional
Summary of the method: (§3)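 Female BALB/c mice, 8 weeks old. A 4 mm silicone tube was incubated 18 h at 37 °C in 0.9% NaCl with P. aeruginosa (OD600 0.1), then inserted into the peritoneal cavity under ketamine/xylazine. At 2 h post-infection, 200 µL of 10 µM compound (EtOH stock diluted in 20% hydroxypropyl-β-cyclodextrin/saline) was injected at the implant site; vehicle for controls. At 24 h, CFU/mL counted from sonicated implants and homogenized spleens on LB; Mann-Whitney U test.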

[6] = target: T1, HTH-type quorum-sensing regulator RhlR (Pseudomonas aeruginosa (strain ATCC 15692 / PAO1 / 1C / PRS 101 / LMG12228)) (UniProt P54292); experiment: Inhibition of quorum sensing regulator protein RhlR in wild-type Pseudomonas aeruginosa PAO1 assessed as reduction in rhamnolipid level at 10 uM after 24 hrs relative to control
T1 sequence (whole entry): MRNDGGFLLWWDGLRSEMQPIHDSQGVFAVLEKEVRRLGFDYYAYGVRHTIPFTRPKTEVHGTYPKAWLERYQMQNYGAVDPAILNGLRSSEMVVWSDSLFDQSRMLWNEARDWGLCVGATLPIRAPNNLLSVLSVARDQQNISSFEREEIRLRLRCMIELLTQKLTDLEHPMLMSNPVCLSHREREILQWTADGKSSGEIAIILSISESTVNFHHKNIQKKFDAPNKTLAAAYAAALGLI
Summary of the method: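 PAO1 subculture diluted 100-fold into ABTGC (OD600 0.1) with 10 µM compound, ∆lasI∆rhlI as negative control. Grown 24 h at 37 °C, 200 rpm; final OD600 read. Supernatant extracted twice with diethyl ether and rhamnolipid quantified by a modified orcinol method. Student's t test, mean ± SD.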

[7] = tested on: Pseudomonas aeruginosa; experiment: Antibacterial activity against Pseudomonas aeruginosa infected in BALB/c mouse assessed as reduction in bacterial dissemination in spleen at 10 uM measured at 24 hrs post infection; format: functional; summary of the method: as §3
[8] = tested on: Pseudomonas aeruginosa; experiment: Effect on GFP fluorescence output signal in Pseudomonas aeruginosa PAO1 at 10 uM measured every 15 mins for 12 hrs; format: ADME
Summary of the method: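 PAO1-gfp control strain, handled as the lasB-gfp reporter assay. Overnight LB culture diluted in ABTGC to OD600 0.02 and mixed with compound, final 10 µM, DMSO 0.1% final. Incubated at 37 °C; OD600 and GFP fluorescence (ex 485/em 535 nm) read every 15 min for at least 12 h, in triplicate.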

[9] = target: T2, HTH-type quorum-sensing regulator RhlR (Pseudomonas aeruginosa (strain ATCC 15692 / PAO1 / 1C / PRS 101 / LMG12228), UniProt P54292); experiment: Inhibition of quorum sensing regulator protein RhlR in Pseudomonas aeruginosa PAO1 harboring reporter plasmid rhlA-gfp assessed as reduction in rhlA expression measured every 15 mins for 12 hrs by GFP-fluorescence assay
T2 sequence (P54292 whole entry): T1 sequence (whole entry)

[10] = Inhibition of quorum sensing regulator protein pqsR in Pseudomonas aeruginosa PAO1 harboring reporter plasmid pqsA-gfp assessed as reduction in pqsA expression measured every 15 mins for 12 hrs by GFP-fluorescence assay
[11] = tested on: RAW264.7; experiment: Cytotoxicity against mouse RAW264.7 cells at 0.01 to 10 uM measured after 16 hrs by Alamar blue assay; format: cell-based; settings: raw264.7, 16 h; summary of the method: as §2
[12] = tested on: Pseudomonas aeruginosa PAO1; experiment: Inhibition of quorum sensing LasI synthase in wild-type Pseudomonas aeruginosa PAO1 assessed as reduction in elastase production at 10 uM incubated for 24 hrs measured every 10 mins for 3 hrs by BODIPY fluorophore-labelled DQ elastin conjugate based fluorescence assay
Summary of the method: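 PAO1 wild type, with ∆lasI∆rhlI as negative control, diluted to OD600 0.01 in 5 mL ABTGC with 10 µM compound. Grown 24 h at 37 °C, 200 rpm. Cleared supernatant assayed with BODIPY FL-labelled DQ elastin; fluorescence (ex 490/em 520 nm) read every 10 min for 3 h. Student's t test, mean ± SD.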

[13] = tested on: Pseudomonas aeruginosa PAO1; experiment: Inhibition of quorum sensing LasI synthase in Pseudomonas aeruginosa PAO1 harboring reporter plasmid lasB-gfp at 10 uM in presence of bovine serum albumin measured after 18 hrs by GFP-fluorescence assay
Summary of the method: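 BSA dissolved in ABTGC at 100 mg/mL, then 2-fold serially diluted across rows; compound final 10 µM. PAO1-lasB-gfp, grown overnight in LB, added at OD600 0.02 in ABTGC. GFP/OD read after 18 h at 37 °C.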

[14] = target: T1, HTH-type quorum-sensing regulator RhlR (Pseudomonas aeruginosa (strain ATCC 15692 / PAO1 / 1C / PRS 101 / LMG12228)); experiment: Inhibition of quorum sensing regulator protein RhlR in wild-type Pseudomonas aeruginosa PAO1 assessed as reduction in pyocyanin level at 10 uM after 48 hrs
Summary of the method: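 PAO1 wild type, with ∆lasI∆rhlI as negative control, standardized to OD600 0.1 and diluted 100-fold into 25 mL King's medium with 10 µM compound. Grown 48 h at 37 °C, 200 rpm; final OD600 read. Pyocyanin extracted from supernatant with chloroform then 0.2 M HCl; absorbance read on the aqueous layer. Student's t test.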

[15] = tested on: Pseudomonas aeruginosa PAO1; experiment: Inhibition of quorum sensing LasI synthase in Pseudomonas aeruginosa PAO1 harboring reporter plasmid lasB-gfp assessed as reduction in lasB expression at 10 uM measured every 15 mins for 12 hrs by GFP-fluorescence assay

C=CCSSc1nc2ccccc2s1
growth inhibition (GI) [1]: Non-Toxic
pIC50 [2]: 6.01
inhibition [3]: Dose-dependent effect
Activity [4]: Toxic
Activity [5]: Active
inhibition [6]: 50%
Activity [7]: Active
Activity [8]: Non-Toxic
pIC50 [9]: 5.69
pIC50 [10]: 6.48
Activity [11]: Non-Toxic
inhibition [12]: Active
inhibition [13]: Active
inhibition [14]: Active

CCOC(=S)SCC#N
pIC50 [2]: 5.67
inhibition [3]: Dose-dependent effect

CCOc1ccc2nc(SSc3nc4ccc(OCC)cc4s3)sc2c1
growth inhibition (GI) [1]: Non-Toxic
pIC50 [2]: 4.34

CCOc1ccc2nc(SSc3ccc(Cl)cc3)sc2c1
growth inhibition (GI) [1]: Non-Toxic
pIC50 [2]: 6.14

c1ccc(SSc2nc3ccccc3s2)cc1
growth inhibition (GI) [1]: Non-Toxic
pIC50 [2]: 5.87

Cc1ccc2nc(SSc3ccc(Cl)cc3)sc2c1
growth inhibition (GI) [1]: Non-Toxic
pIC50 [2]: 6.17

O=C(NS(=O)(=O)c1ccccc1)c1ccccc1
pIC50 [2]: 4.44
inhibition [3]: Dose-dependent effect

Cc1ccc2nc(SSc3nc4ccc(C)cc4s3)sc2c1
growth inhibition (GI) [1]: Non-Toxic
pIC50 [2]: 4.77

C[S+]([O-])CCCN=C=S (configuration not stated)
growth inhibition (GI) [1]: Non-Toxic
pIC50 [2]: 4.51

C=CCSSc1nnnn1-c1ccccc1
growth inhibition (GI) [1]: Non-Toxic
inhibition [15]: inactive

C=CCSSc1nc2ccc(Cl)cc2s1
growth inhibition (GI) [1]: Non-Toxic
pIC50 [2]: 6.11

C=CCSSc1nc2ccc(C)cc2s1
growth inhibition (GI) [1]: Non-Toxic
pIC50 [2]: 5.95

CCCSc1nc2ccccc2s1
growth inhibition (GI) [1]: Non-Toxic
inhibition [3]: inactive

C=CCSSc1nc2ccc(Cl)cc2o1
growth inhibition (GI) [1]: Non-Toxic
pIC50 [2]: 5.39

C=CCSSc1ccccc1C(=O)OC
growth inhibition (GI) [1]: Non-Toxic
inhibition [15]: inactive

FC(F)(F)c1ccc2nc(SSc3ccc(Cl)cc3)sc2c1
growth inhibition (GI) [1]: Non-Toxic
pIC50 [2]: 6.24

CCCSSc1nc2ccccc2s1
growth inhibition (GI) [1]: Non-Toxic
pIC50 [2]: 5.66

C=CCSSc1nc2ccc(C(F)(F)F)cc2s1
growth inhibition (GI) [1]: Non-Toxic
pIC50 [2]: 5.87

C=CCSSc1nc2ccc(OCC)cc2s1
growth inhibition (GI) [1]: Non-Toxic
pIC50 [2]: 5.45

Clc1ccc(Sc2nc3ccccc3s2)cc1
growth inhibition (GI) [1]: Non-Toxic
inhibition [3]: inactive

C=CCSS/C=C/C[S+]([O-])CC=C (configuration not stated) [AJOENE]
growth inhibition (GI) [1]: Non-Toxic
pIC50 [2]: 4.82
pIC50 [9]: 4.30

C=CCSSc1nnc(N)s1
growth inhibition (GI) [1]: Non-Toxic
pIC50 [2]: 5.64
inhibition [3]: Dose-dependent effect

c1ccc2sc(SSC3CCCCC3)nc2c1
growth inhibition (GI) [1]: Non-Toxic
pIC50 [2]: 5.22

C=CCSc1nc2ccccc2s1
growth inhibition (GI) [1]: Non-Toxic
inhibition [3]: inactive

C=CCSSCc1ccccc1
growth inhibition (GI) [1]: Non-Toxic
pIC50 [2]: 4.68

C=CCCSc1nc2ccccc2s1
growth inhibition (GI) [1]: Non-Toxic
inhibition [3]: inactive

FC(F)(F)c1ccc2nc(SSc3nc4ccc(C(F)(F)F)cc4s3)sc2c1
growth inhibition (GI) [1]: Non-Toxic
pIC50 [2]: 4.92

COc1ccc(SSc2nc3ccccc3s2)cc1
growth inhibition (GI) [1]: Non-Toxic
pIC50 [2]: 5.78

C=CCSSc1nc2cc(OC)ccc2o1
growth inhibition (GI) [1]: Non-Toxic
pIC50 [2]: 5.46

Clc1ccc(SSc2nc3ccccc3s2)cc1
growth inhibition (GI) [1]: Non-Toxic
pIC50 [2]: 6.25
Activity [4]: Toxic
Activity [5]: Active
inhibition [6]: 50%
Activity [7]: Active
Activity [8]: Non-Toxic
Activity [11]: Non-Toxic
inhibition [12]: Active
inhibition [13]: Active
inhibition [14]: Active

Clc1ccc(SSc2nc3ccc(Cl)cc3s2)cc1
growth inhibition (GI) [1]: Non-Toxic
pIC50 [2]: 5.49

c1ccc2sc(SSc3nc4ccccc4s3)nc2c1 [BENZOTHIAZYL DISULFIDE]
growth inhibition (GI) [1]: Non-Toxic
pIC50 [2]: 4.84
